Activity calls are given as the source filed them. The rule behind the calls is not given here.
Columns and labels:
Hepatitis B virus = test: Antiviral activity against HBV infected in mouse AML12HBV10 cells assessed as reduction in viral replication incubated for 48 hrs and measured by [alpha-32P]UTP-labeled radio-probe based dot blot hybridization assay; type: functional, organism-based
In short: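 The test used the stable HBV line AML12HBV10, derived from immortalized mouse hepatocytes (AML12). HBV replication was measured by dot blot hybridization and EC50 was determined.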

[1] = Cytotoxicity against mouse […] measured by MTT assay; type: toxicity, cell-based, AML12HBV10; details: aml12hbv10
In short: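 Cytotoxicity was measured by MTT assay in the stable HBV line AML12HBV10, derived from immortalized mouse hepatocytes (AML12), and CC50 was determined.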

[2] = Metabolic stability in mouse liver microsomes assessed as half-life; type: ADME, Microsome; details: microsomes
[3] = Metabolic stability in human liver microsomes assessed as half-life; type: ADME, Microsome; details: microsomes
HepDES19 [4] = test: Antiviral activity against HBV infected in human HepDES19 cells assessed as reduction of capsid associated HBV DNA 5 uM measured by agarose gel electrophoresis-based particle gel assay; type: functional, cell-based
In short: (§1)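 HepDES19 cells were kept with tetracycline to block pgRNA transcription (negative control) or without it to induce pgRNA transcription and HBV DNA replication. Compounds (1, 2 or 5 μM) or DMSO were added starting 24 h after tet removal and kept for 6 days.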

HepDES19 [5] = test: Antiviral activity against HBV infected in human HepDES19 cells assessed reduction of amounts of encapsidated pgRNA 5 uM […] by northern blot hybridization assay; type: functional, cell-based
In short: (§2)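 In tet-inducible HepDES19 cells, pgRNA transcription was induced by tetracycline removal; tet-maintained cells were the negative control. Treatment with DMSO or compound at 2 or 5 μM began 24 h after tet removal and lasted 6 days. Encapsidated pgRNA was detected by Northern blot hybridization, with ribosomal RNA as loading control.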

HepDES19 [6] = test: Antiviral activity against HBV infected in human HepDES19 cells assessed as reduction of capsid associated HBV DNA 2 uM measured by agarose gel electrophoresis-based particle gel assay; type: functional, cell-based; in short: as §1
HepDES19 [7] = test: Antiviral activity against HBV infected in human HepDES19 cells assessed reduction of amounts of encapsidated pgRNA 2 uM […] by northern blot hybridization assay; type: functional, cell-based; in short: as §2
HepDES19 [8] = test: Antiviral activity against HBV infected in human HepDES19 cells assessed as reduction in levels of intracellular core protein 2 uM measured by Western blot assay; type: functional, cell-based
In short: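 HepDES19 cells kept in tetracycline, then switched to tet-free medium to induce pgRNA transcription and HBV DNA replication; tet-maintained cells serve as negative control. Treatment with compound or DMSO started 24 h after tet removal and continued for 6 days. Intracellular core protein was detected by Western blot with an antibody against the C-terminal 14 residues of core, with β-actin as loading control.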

HepDES19 [9] = test: Antiviral activity against HBV infected in human HepDES19 cells assessed as reduction of capsid associated HBV DNA 1 uM measured by agarose gel electrophoresis-based particle gel assay; type: functional, cell-based; in short: as §1
[10] = Hepatitis B virus, AML12HBV10, 48 h

O=C1CCN(C(=O)Nc2ccc(F)c(Cl)c2)c2ccc(Cl)cc21
EC50 (Hepatitis B virus; [10]): 4.83 µM
CC50 [1]: > 100 µM

O=C(Nc1ccc(C(F)(F)F)c(Cl)c1)c1cccc2c1OCCO2
t1/2 [2]: 6.9 min
EC50 (Hepatitis B virus; [10]): 1.59 µM
CC50 [1]: > 50 µM
t1/2 [3]: 44.4 min

O=C(Nc1ccc(F)c(Cl)c1)c1cc(S(=O)(=O)N2CCC(O)CC2)cc2c1OCCO2
EC50 (Hepatitis B virus; [10]): 5.57 µM
CC50 [1]: > 50 µM

O=C(Nc1cc(F)c(F)c(F)c1)c1cccc2c1OCCO2
EC50 (Hepatitis B virus; [10]): 0.28 µM
CC50 [1]: > 100 µM

O=C1CCN(C(=O)Nc2cccc(Cl)c2)[C@@H]2CCCC[C@H]12
EC50 (Hepatitis B virus; [10]): 0.22 µM
CC50 [1]: > 20 µM

C[C@@H](NS(=O)(=O)c1cc2c(c(C(=O)Nc3ccc(F)c(Cl)c3)c1)OCCO2)c1ccncc1
EC50 (Hepatitis B virus; [10]): 13.4 µM

O=C1CCN(C(=O)Nc2ccc(F)c(Cl)c2)C(c2ccccc2)C1 (stereo not drawn)
EC50 (Hepatitis B virus; [10]): 5.01 µM
CC50 [1]: > 100 µM

O=C(Nc1ccc2c(c1)OCO2)c1cccc2c1OCCO2
EC50 (Hepatitis B virus; [10]): 4.2 µM
CC50 [1]: > 100 µM

Cc1cc(NC(=O)N2CCC(=O)[C@H]3CCCC[C@H]32)ccc1F
EC50 (Hepatitis B virus; [10]): 0.38 µM
CC50 [1]: > 20 µM

O=C1CCN(C(=O)Nc2ccc(F)c(Cl)c2)C(Cc2ccccc2)C1 (stereo not drawn)
EC50 (Hepatitis B virus; [10]): 5.11 µM
CC50 [1]: > 20 µM

O=C(Nc1ccc2c(c1)CCC2)c1cccc2c1OCCO2
EC50 (Hepatitis B virus; [10]): > 10 µM
CC50 [1]: > 50 µM

O=C(Nc1ccc(F)c(Cl)c1)C1CCCc2ccccc21 (stereo not drawn)
EC50 (Hepatitis B virus; [10]): 9.4 µM
CC50 [1]: 25 µM

CCC(C)NS(=O)(=O)c1cc2c(c(C(=O)Nc3ccc(F)c(Cl)c3)c1)OCCO2 (stereo not drawn)
t1/2 [2]: 16.4 min
EC50 (Hepatitis B virus; [10]): 1.64 µM
CC50 [1]: > 33.3 µM
t1/2 [3]: 37.4 min

O=C1CCN(C(=O)Nc2ccnc(Cl)n2)[C@@H]2CCCC[C@H]12
EC50 (Hepatitis B virus; [10]): > 10 µM
CC50 [1]: > 100 µM

O=C(Nc1ccc2ncsc2c1)c1cccc2c1OCCO2
EC50 (Hepatitis B virus; [10]): > 10 µM
CC50 [1]: > 50 µM

O=C(Nc1ccc(F)c(Cl)c1)c1cccc2nccnc12
EC50 (Hepatitis B virus; [10]): 2.39 µM
CC50 [1]: > 12.5 µM

O=C(Nc1ccc(N2CCOCC2)c(Cl)c1)c1cccc2c1OCCO2
EC50 (Hepatitis B virus; [10]): > 10 µM
CC50 [1]: > 25 µM

O=C1CCCN(C(=O)Nc2ccc(F)c(Cl)c2)c2ccccc21
EC50 (Hepatitis B virus; [10]): > 10 µM
CC50 [1]: > 100 µM

O=C1CCN(C(=O)Nc2ccc(F)c(Cl)c2)C2CCCCC12 (stereo in doubt; 60)
t1/2 [2]: 7 min
EC50 (Hepatitis B virus; aml12hbv10): 1.86 µM
t1/2 [3]: 48 min

O=C(Nc1ccc(F)c(Cl)c1)c1cccc2c1OCC2
EC50 (Hepatitis B virus; [10]): 2.18 µM
CC50 [1]: 4.6 µM

O=C(Nc1ccc(F)c(Cl)c1)N1CCS(=O)(=O)c2ccccc21
EC50 (Hepatitis B virus; [10]): > 10 µM
CC50 [1]: > 100 µM

O=C(NC1CC(F)(F)C1)c1cccc2c1OCCO2
EC50 (Hepatitis B virus; [10]): > 10 µM
CC50 [1]: > 100 µM

O=C1CC(c2ccccc2)N(C(=O)Nc2ccc(F)c(Cl)c2)c2ccccc21 (stereo not drawn)
EC50 (Hepatitis B virus; [10]): 2.89 µM
CC50 [1]: > 50 µM

O=C1CCN(C(=O)Nc2ncc(F)c(Cl)n2)[C@@H]2CCCC[C@H]12
EC50 (Hepatitis B virus; [10]): > 10 µM
CC50 [1]: > 50 µM

O=C1CCN(C(=O)Nc2ccc(F)c(C(F)F)c2)[C@@H]2CCCC[C@H]12
t1/2 [2]: 35 min
EC50 (Hepatitis B virus; [10]): 0.26 µM
CC50 [1]: > 20 µM
t1/2 [3]: 69 min

N#Cc1ccc(NC(=O)c2cccc3c2OCCO3)cc1Cl
EC50 (Hepatitis B virus; [10]): 3.84 µM
CC50 [1]: > 50 µM

O=C(Nc1ccc(O)c(Cl)c1)c1cccc2c1OCCO2
EC50 (Hepatitis B virus; [10]): 9.83 µM
CC50 [1]: > 100 µM

O=C1CCN(C(=O)Nc2cc(F)c(F)c(F)c2)[C@@H]2CCCC[C@H]12
EC50 (Hepatitis B virus; [10]): 2.41 µM
CC50 [1]: > 100 µM

O=C1COc2cccc(C(=O)Nc3ccc(F)c(Cl)c3)c2N1
EC50 (Hepatitis B virus; [10]): > 10 µM
CC50 [1]: > 50 µM

O=C1CC2CC1CN2C(=O)Nc1ccc(F)c(Cl)c1 (stereo not drawn)
EC50 (Hepatitis B virus; [10]): > 10 µM
CC50 [1]: > 100 µM

O=C1CCN(C(=O)Nc2ccc(F)c(Cl)c2)C2CCCCC12 (stereo in doubt; 61)
Activity (HepDES19 [4]): Active
Activity (HepDES19 [5]): Active

O=C1CCN(C(=O)Nc2ccc(F)c(Cl)c2)c2ccccc21
t1/2 [2]: 10 min
EC50 (Hepatitis B virus; [10]): 1.32 µM
CC50 [1]: > 12.5 µM
t1/2 [3]: 47.2 min

O=C(Nc1ccnc(Cl)c1)c1cccc2c1OCCO2
EC50 (Hepatitis B virus; [10]): 4.65 µM
CC50 [1]: > 100 µM

O=C1CC2CCC(C1)N2C(=O)Nc1ccc(F)c(Cl)c1
EC50 (Hepatitis B virus; [10]): > 10 µM
CC50 [1]: > 100 µM

COC(=O)C1=C(C)NC(c2ncc(F)cc2F)=N[C@H]1c1ccc(F)cc1Cl
Activity (HepDES19 [6]): Active
Activity (HepDES19 [7]): Active
Activity (HepDES19 [8]): Active

O=C(NCc1ccc(F)cc1F)c1cccc2c1OCCO2
EC50 (Hepatitis B virus; [10]): 4.62 µM
CC50 [1]: > 20 µM

O=C(Nc1ccc(F)c(Cl)c1)n1[nH]c(=O)c2ccccc21
EC50 (Hepatitis B virus; [10]): > 10 µM
CC50 [1]: > 100 µM

O=C(Nc1ccc(F)c(Cl)c1)c1cccc2ccoc12
t1/2 [2]: 6 min
EC50 (Hepatitis B virus; [10]): 0.73 µM
CC50 [1]: > 100 µM
t1/2 [3]: 61.2 min

CC1(C)Cc2cccc(C(=O)Nc3ccc(F)c(Cl)c3)c2O1
EC50 (Hepatitis B virus; [10]): 1.48 µM
CC50 [1]: > 50 µM

O=C1CCC(C(=O)Nc2ccc(F)c(Cl)c2)c2ccccc21 (stereo not drawn)
t1/2 [2]: 5.8 min
EC50 (Hepatitis B virus; [10]): 1.67 µM
CC50 [1]: > 100 µM

O=C(Nc1ccc(F)c(Cl)c1)N1CCOc2cccnc21
EC50 (Hepatitis B virus; [10]): > 10 µM
CC50 [1]: 26.3 µM

N#Cc1cc(NC(=O)N2CCC(=O)[C@H]3CCCC[C@H]32)ccc1F
EC50 (Hepatitis B virus; [10]): 0.85 µM
CC50 [1]: > 20 µM

O=C(Nc1ccc(F)c(Cl)c1)N1CCOc2ccccc21
t1/2 [2]: < 4 min
EC50 (Hepatitis B virus; [10]): 0.52 µM
CC50 [1]: > 100 µM
t1/2 [3]: 14.7 min

C[C@@H](NS(=O)(=O)c1ccc(F)c(C(=O)Nc2ccc(F)c(F)c2)c1)C1CC1
Activity (HepDES19 [5]): Active

O=C1CCN(C(=O)Nc2ccc(F)c(C(F)(F)F)c2)[C@@H]2CCCC[C@H]12
EC50 (Hepatitis B virus; [10]): 0.97 µM
CC50 [1]: > 20 µM

O=C(Nc1ccc(F)c(Cl)c1)c1cccc2c1OC(F)(F)O2
t1/2 [2]: 11 min
EC50 (Hepatitis B virus; [10]): 0.11 µM
CC50 [1]: > 100 µM
t1/2 [3]: 16.4 min

O=C1CCN(C(=O)Nc2ccc(F)c(Cl)c2)C2CCCCC12 (stereo not drawn)
t1/2 [2]: 7.8 min
EC50 (Hepatitis B virus; aml12hbv10): 1.81 µM
t1/2 [3]: 5 min

O=C(Nc1cc(Cl)nc(Cl)c1)c1cccc2c1OCCO2
EC50 (Hepatitis B virus; [10]): 6.3 µM
CC50 [1]: > 33.3 µM

O=C(CC1COCCO1)Nc1ccc(F)c(Cl)c1 (stereo not drawn)
EC50 (Hepatitis B virus; [10]): 5.02 µM
CC50 [1]: > 100 µM

O=C(Nc1ccc(F)c(Cl)c1)c1cccc2c1OCCC2
EC50 (Hepatitis B virus; [10]): 0.75 µM
CC50 [1]: > 12.5 µM

O=C(Nc1ccc(F)c(Cl)c1)c1cccc2c1OCCO2
t1/2 [2]: 6.6 min
EC50 (Hepatitis B virus; [10]): 0.2 µM
CC50 [1]: > 50 µM
t1/2 [3]: 1.7 min

C=C1[C@H](CO)[C@@H](O)C[C@@H]1n1cnc2c(=O)[nH]c(N)nc21
Activity (HepDES19 [9]): Active

O=C(Nc1ccc(F)c(Cl)c1)c1cccc2cc[nH]c12
EC50 (Hepatitis B virus; [10]): 4.48 µM
CC50 [1]: > 33.3 µM

Source: ChEMBL document CHEMBL5113379, “4-Oxooctahydroquinoline-1(2H)-carboxamides as hepatitis B virus (HBV) capsid core protein assembly modulators” (Bioorg Med Chem Lett, 2022)
